Data set [1] concerns the target T1, Cannabinoid receptor 1 (Homo sapiens, UniProt P21554). Put plainly: Positive allosteric modulatory activity at human CB1R expressed in CHO-K1 cells assessed as increase in CP55940-induced inhibition of forskolin-stimulated cAMP production after 30 mins in presence of CP55940 at EC20 concentration by hit-hunter cAMP assay. It counts as functional, cell-based. A digest of the protocol: (§1)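 Read-out was chemiluminescent cAMP detection, fit with a variable-slope 4-parameter regression. n = 1–3 independent experiments in duplicate.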

Data set [2] deals with T1, Cannabinoid receptor 1. The data set can be described thus: Positive allosteric modulatory activity at human CB1R expressed in CHO-K1 cells assessed as increase in CP55940-induced inhibition of forskolin-stimulated cAMP production after 30 mins in presence of CP55940 at EC20 concentration by hit-hunter cAMP assay relative to control. It counts as functional, cell-based. The method in brief: as §1
On the technique in general: Cyclic AMP is a second messenger, typically raised through Gs and lowered through Gi signalling.

The target of data set [3] is T1, Cannabinoid receptor 1. Put plainly: Positive allosteric modulatory activity at human CB1R expressed in CHO-K1 cells assessed as increase in CP55940-induced beta-arrestin2 recruitment after 90 mins in presence of CP55940 at EC20 concentration by pathhunter beta-arrestin assay. It counts as cell-based. A digest of the protocol:
(§2)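 Read-out was chemiluminescent β-arrestin2 recruitment, fit with a 4-parameter regression. n = 1–3 independent experiments in duplicate.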
For orientation: Recruitment of arrestin is a read-out of receptor activation apart from second messengers.

For data set [4], the target named is T1, Cannabinoid receptor 1. Put plainly: Positive allosteric modulatory activity at human CB1R expressed in CHO-K1 cells assessed as increase in CP55940-induced beta-arrestin2 recruitment after 90 mins in presence of CP55940 at EC20 concentration by pathhunter beta-arrestin assay relative to control. It counts as cell-based. The method in brief: as §2
The conditions of data set [5]: buffer, pH 7.4, 24 h.

For orientation: EC50 means the concentration giving half of the maximal effect. As usually defined, the Emax is the maximal effect, on the per cent scale that the assay sets.

T1 sequence (P21554 whole entry): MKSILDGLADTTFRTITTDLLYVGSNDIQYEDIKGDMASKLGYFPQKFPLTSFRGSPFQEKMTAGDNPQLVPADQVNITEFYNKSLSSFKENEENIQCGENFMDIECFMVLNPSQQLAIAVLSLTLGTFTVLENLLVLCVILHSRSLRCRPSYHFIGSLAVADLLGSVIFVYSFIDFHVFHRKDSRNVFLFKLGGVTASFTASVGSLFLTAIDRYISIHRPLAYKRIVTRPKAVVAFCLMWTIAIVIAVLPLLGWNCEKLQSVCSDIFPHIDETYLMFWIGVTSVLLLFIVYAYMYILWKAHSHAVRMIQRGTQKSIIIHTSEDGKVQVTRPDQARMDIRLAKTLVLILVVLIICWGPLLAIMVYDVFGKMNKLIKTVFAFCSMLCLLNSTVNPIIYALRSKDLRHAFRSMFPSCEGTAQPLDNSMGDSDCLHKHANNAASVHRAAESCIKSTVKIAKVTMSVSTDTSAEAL

On to `O=[N+]([O-])CC(c1ccccc1)c1c(-c2ccccc2)[nH]c2ccc(F)cc12` (stereo not drawn), for which the EC50 on Cannabinoid receptor 1 [1] is 191 nM; on Cannabinoid receptor 1 [3], 740 nM. Besides, the figures for the Emax on Cannabinoid receptor 1 [2] and at Cannabinoid receptor 1 [4] were 130% and 23%, respectively.
`O=[N+]([O-])CC(c1ccccc1)c1c(-c2ccccc2)[nH]c2cccnc12` (stereo not drawn): the results for the EC50 on Cannabinoid receptor 1 [1] and on Cannabinoid receptor 1 [3] were above 10000 nM and 1600 nM, respectively. Also, the results for the Emax at Cannabinoid receptor 1 [2] and on Cannabinoid receptor 1 [4] were 81% and 30%, respectively. In data set [5], the Therm_solubility is 11.2 µM.
Take `O=[N+]([O-])CC(c1ccc(F)cc1)c1c(-c2ccccc2)[nH]c2cc(F)ccc12` (stereo not drawn): the concentration for a half-maximal effect (EC50) turned out to be 1300 nM on Cannabinoid receptor 1 [1] and 1100 nM on Cannabinoid receptor 1 [3]. Also, the Emax on Cannabinoid receptor 1 [2] was found to be 47%; on Cannabinoid receptor 1 [4], 32%.
Turning to `O=[N+]([O-])CC(c1ccccc1)c1c(-c2ccccc2)[nH]c2ccncc12` (stereo not drawn), the 50% effective concentration (EC50) at Cannabinoid receptor 1 [1] and at Cannabinoid receptor 1 [3] was above 10000 nM throughout. Also, the Emax worked out at 4% on Cannabinoid receptor 1 [2] and 2.8% at Cannabinoid receptor 1 [4]. Moreover, the Therm_solubility in data set [5] was 23.6 µM.
For the molecule `O=[N+]([O-])CC(c1ccccc1)c1c(-c2ccccc2F)[nH]c2ccccc12` (stereo not drawn), the concentration for a half-maximal effect (EC50) on Cannabinoid receptor 1 [1] turned out to be 1400 nM; at Cannabinoid receptor 1 [3] it was 710 nM. Further, the Emax on Cannabinoid receptor 1 [2] is 140%; on Cannabinoid receptor 1 [4] it was 7%.
With `O=[N+]([O-])CC(c1ccc(F)cc1)c1c(-c2ccccc2)[nH]c2ccccc12` (stereo not drawn), the concentration for a half-maximal effect (EC50) is 440 nM on Cannabinoid receptor 1 [1] and above 10000 nM at Cannabinoid receptor 1 [3]. In addition, the Emax came to 110% on Cannabinoid receptor 1 [2] and 8% at Cannabinoid receptor 1 [4].
The matching figures for `O=[N+]([O-])CC(c1ccc(F)cc1)c1c(-c2ccccc2)[nH]c2c(F)cccc12` (stereo not drawn): 270 nM, 700 nM, 121% and 27%.
Regarding `O=[N+]([O-])CC(c1ccccc1)c1c(-c2ccc(F)cc2)[nH]c2ccccc12` (stereo not drawn), the results for the half-maximal effective concentration (EC50) at Cannabinoid receptor 1 [1] and at Cannabinoid receptor 1 [3] were 1600 nM and above 10000 nM, respectively. Also, the Emax on Cannabinoid receptor 1 [2] is 120%; at Cannabinoid receptor 1 [4] it was -2.2%.
For `O=[N+]([O-])CC(c1ccccc1)c1c(-c2ccccc2)[nH]c2cc(F)ccc12` (stereo not drawn), the results for the EC50 on Cannabinoid receptor 1 [1] and on Cannabinoid receptor 1 [3] were 110 nM and 1100 nM, respectively. The values for the Emax on Cannabinoid receptor 1 [2] and at Cannabinoid receptor 1 [4] were 120% and 38%, respectively.
Regarding `O=[N+]([O-])CC(c1ccc(F)cc1)c1c(-c2cccc(F)c2)[nH]c2cc(F)ccc12` (stereo not drawn), the EC50 at Cannabinoid receptor 1 [1] worked out at 1150 nM; at Cannabinoid receptor 1 [3], 2100 nM. Further, the Emax at Cannabinoid receptor 1 [2] worked out at 91%; at Cannabinoid receptor 1 [4], 56%.
Take `O=[N+]([O-])CC(c1ccccc1F)c1c(-c2ccccc2)[nH]c2ccccc12` (stereo not drawn): the concentration for a half-maximal effect (EC50) on Cannabinoid receptor 1 [1] is 43 nM; on Cannabinoid receptor 1 [3], 1060 nM. For the same molecule, the Emax on Cannabinoid receptor 1 [2] was 110%; on Cannabinoid receptor 1 [4] it was 63%.
In the case of `O=[N+]([O-])CC(c1ccccc1)c1c(-c2ccccc2)[nH]c2cccc(F)c12` (stereo not drawn), the values for the EC50 on Cannabinoid receptor 1 [1] and at Cannabinoid receptor 1 [3] were 130 nM and 900 nM, respectively. Besides, the results for the Emax at Cannabinoid receptor 1 [2] and on Cannabinoid receptor 1 [4] were 120% and 37%, respectively.
In the case of `O=[N+]([O-])CC(c1ccccc1F)c1c(-c2ccccc2)[nH]c2cc(F)ccc12` (stereo not drawn), the 50% effective concentration (EC50) at Cannabinoid receptor 1 [1] worked out at 58 nM; on Cannabinoid receptor 1 [3], 1140 nM.
Take `O=[N+]([O-])CC(c1cccc(F)c1)c1c(-c2ccccc2)[nH]c2ccccc12` (stereo not drawn): the half-maximal effective concentration (EC50) on Cannabinoid receptor 1 [1] was 730 nM; on Cannabinoid receptor 1 [3], 2500 nM. Moreover, the Emax is 130% at Cannabinoid receptor 1 [2] and 19% on Cannabinoid receptor 1 [4].
On to `O=[N+]([O-])CC(c1ccccc1F)c1c(-c2ccccc2)[nH]c2c(F)cccc12` (stereo not drawn), for which the EC50 on Cannabinoid receptor 1 [1] came out at 21 nM; at Cannabinoid receptor 1 [3] it was 680 nM.
Regarding `O=[N+]([O-])CC(c1ccccc1)c1c(-c2cccc(F)c2)[nH]c2ccccc12` (stereo not drawn), the EC50 at Cannabinoid receptor 1 [1] is 80 nM; on Cannabinoid receptor 1 [3] it was 1300 nM.
Take `O=[N+]([O-])CC(c1ccc(F)cc1)c1c(-c2cccc(F)c2)[nH]c2c(F)cccc12` (stereo not drawn): the EC50 was 230 nM on Cannabinoid receptor 1 [1] and 1100 nM at Cannabinoid receptor 1 [3]. Also, the values for the Emax at Cannabinoid receptor 1 [2] and at Cannabinoid receptor 1 [4] were 110% and 43%, respectively.
Consider `O=[N+]([O-])CC(c1ccccc1)c1c(-c2ccccc2)[nH]c2c(F)cccc12` (stereo not drawn), for which the values for the EC50 on Cannabinoid receptor 1 [1] and on Cannabinoid receptor 1 [3] were 22 nM and 750 nM, respectively. Moreover, the Emax was found to be 120% at Cannabinoid receptor 1 [2] and 45% at Cannabinoid receptor 1 [4].

For the origin of these results see ChEMBL document CHEMBL4376840, “Application of Fluorine- and Nitrogen-Walk Approaches: Defining the Structural and Functional Diversity of 2-Phenylindole Class of Cannabinoid 1 Receptor Positive Allosteric Modulators” (J Med Chem, 2020).
